Data reported in ChEMBL document CHEMBL3102750 (J Med Chem, 2013).

Tests used:
[1] = Fraction unbound in Sprague-Dawley rat brain at 5 uM after 4 hrs by equilibrium dialysis method; assay type: ADME, tissue-based
Summary of the method: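 Nonspecific binding measured in rat brain homogenate to give unbound fraction in brain (fu,br).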

[2] = target: T1, Cytochrome P450 1A2 (Homo sapiens, UniProt P05177); test: Inhibition of CYP1A2 in human liver microsomes using phenacetin as substrate preincubated for 15 mins followed by NADPH addition measured after 8 mins by LC/MS/MS analysis; assay type: ADME
T1 sequence (P05177 whole entry): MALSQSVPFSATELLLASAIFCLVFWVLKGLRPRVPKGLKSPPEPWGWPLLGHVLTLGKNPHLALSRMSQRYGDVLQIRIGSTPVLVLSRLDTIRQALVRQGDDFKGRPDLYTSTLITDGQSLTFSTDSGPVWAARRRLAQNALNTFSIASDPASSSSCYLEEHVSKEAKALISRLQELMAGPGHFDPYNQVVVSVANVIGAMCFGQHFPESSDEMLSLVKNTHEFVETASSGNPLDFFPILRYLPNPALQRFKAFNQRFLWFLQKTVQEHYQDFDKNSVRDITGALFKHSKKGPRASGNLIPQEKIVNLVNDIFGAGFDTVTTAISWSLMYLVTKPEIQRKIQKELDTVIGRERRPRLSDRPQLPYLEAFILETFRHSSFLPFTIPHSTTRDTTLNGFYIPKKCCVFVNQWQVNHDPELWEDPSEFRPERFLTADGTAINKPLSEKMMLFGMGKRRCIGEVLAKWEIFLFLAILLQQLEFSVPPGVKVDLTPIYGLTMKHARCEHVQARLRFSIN

Work on `O=C(c1ccc(F)c(F)c1)N1CCN2C(=O)c3ccccc3[C@@]12c1ccc(Cl)cc1` yielded a Fu [1] of 0.003 and an IC50 [2] of 25 µM.
